This note sets out measurements from PubChem BioAssay.

Experiment [1] is described as follows: inhibitors of TNFa-induced NFkB p65 translocation, primary screen, imaging, HUVEC, MLSMR starter and 10KST1 sets (AID 438;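 active = inhibition above 20% together with a positive visual image hit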;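 also: compound added about 3h40 before a 20 min TNFalpha stimulation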;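 as to inhibition: signal is the nuclear over cytoplasmic p65 intensity ratio per well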). The note with it: HUVEC TNFa-induced p65 nuclear translocation; cell count: measured here: nuclei count (cytotoxicity indicator), at 2.08 µM; inhibition: at 2 µM, stronger effect = higher value, 0% TNFa-plus-vehicle, 100% no-TNFa wells.
Experiment [2] is described as follows: endothelial E-selectin expression blockers – imaging, HUVEC, immunofluorescence, MLSMR starter and 10KST1 sets, primary screen (AID 487;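 active = visually confirmed hit in the image check and inhibition above 20%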;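 as to inhibition: signal is fraction of cell area covered by stained E-selectin grains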;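 as to nuclei count: 100% = median nuclei count of all wells on the same plate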). The note with it: HUVEC TNFalpha-induced E-selectin immunofluorescence imaging, at 2 µM; inhibition: stronger effect = higher value; nuclei count: measured here: cell number, toxicity.
Experiment [3] is described as follows: Primary imaging screen for DUSP6 inhibitors that restore phospho-Erk in transfected HeLa cells, chemical complementation (AID 609;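 active = compounds giving at least 50% inhibition in the cell-based MKP-3 phosphatase rescue imaging test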;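 as to inhibition: phospho-Erk level distribution per well compared with pooled transfected vehicle control wells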). The note with it: HeLa MKP-3 transfected, phospho-Erk imaging KS statistic, at 10 µM, cells stimulated with TPA for 15 min.
Experiment [4] has as its target Dual specificity protein phosphatase 6 (Homo sapiens) (UniProt Q16828). Described as above. The note with it: HeLa MKP-3 transfected, phospho-Erk imaging KS statistic; at 10 µM; stronger effect = higher value; cells stimulated with TPA for 15 min.
In experiment [5] the target is Voltage-gated potassium channel subunit beta-2 (Rattus norvegicus) (UniProt P62483). Nature of the experiment: inhibitors of rat Kvbeta2 reductase activity – biochemical, NADPH fluorescence, primary screen (AID 622).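 Also: slope of raw intensity against log time taken from 70 to 1610 s.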 The note with it: recombinant KvBeta, 4-cyanobenzaldehyde reduction, at 10 µM, stronger effect = higher value.
For experiment [6] the target is unchanged. The experiment is described as follows: enhancers of rat Kvbeta2 NADPH turnover – biochemical, NADPH fluorescence, primary screen (AID 623;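 active = NADPH fluorescence slope more negative than the mean of all samples by about 3 SD, 99.7% confidence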;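 also: fluorescence intensity change per second fitted from 20 to 320 s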). The note with it: Recombinant KvBeta, NADPH fluorescence decrease slope, 10 min; at 10 µM; stronger effect = lower value.
The target in experiment [7] is Muscarinic acetylcholine receptor M4 (Homo sapiens) (UniProt P08173). The experiment is described as follows: M4-linked GIRK flux change, two-sided – cell-based, HEK293 M4/GIRK, thallium flux, BTC-AM, M4 allosteric agonist project, primary screen (AID 625;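 active = fluorescence slope after compound addition differing from the mean of all tested samples at 99.7% confidence, mostly higher but some lower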;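 also: thallium influx through GIRK channels coupled to M4 in HEK293 cells with BTC-AM dye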). The note with it: at 10 µM, actives lie on both sides. The procedure, abridged:
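Assay system: HEK293 cells with M4 receptor and GIRK channels / Controls: carbachol and DMSO controls / Schedule: 1 h dye loading, 2 min kinetic read / Technique: kinetic fluorescence with BTC-AM dye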

Experiment [8] is described as follows: inhibitors of larval lipid processing in zebrafish, primary screen, whole organism, PED6 fluorescence, gall bladder and intestine (AID 686;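 active = a full or partial loss of lipid-probe fluorescence in the fish gall bladder, intestine or both, judged by eye; inactive = no fluorescence loss, or compound toxic to the fish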;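 also: signal comes from phospholipase A2 cleavage of quenched PED6 carried via bile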). The note with it: Zebrafish larvae PED6 lipid processing, fluorescence scoring; screened at 20 µM (by protocol). The gist of the method: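 Doses: 20 µM single dose. Test system: live zebrafish larvae aged 5-7 days, whole organism. Quantity: five larvae per well. Measured by: By-eye fluorescence microscopy. Reagent: ingested quenched lipid PED6 at 100 nM. Read-out: visual per-well fluorescence inhibition score. Times: overnight exposure of larvae to compound plus PED6.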

A short description of experiment [9]: loss of swimming-algae plug formation – whole organism, Chlamydomonas reinhardtii, WT vs cilia-less mutant, absorbance, 96-well, primary screen (AID 463189;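 active = inhibition at or above 50% relative to wild type and mutant plate controls; inactive = inhibition below 50%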;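 also: 0% = wild type cc124 cells in DMSO and 100% = ciliumless bld1 mutant cells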). The note with it: Chlamydomonas reinhardtii gravitaxis, OD600 absorbance, 2 days; at 10 µM; stronger effect = higher value.
Where [10] appears, read: measured here: cell density z-score.
Where [11] appears, read: measured here: nuclear c-Myc green intensity z-score.
The mark [12] stands for this setting: measured here: nuclear pErk red intensity z-score, stronger effect = higher value.

Active and inactive are the calls of the source.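 The calls were made as follows, unless noted: active = fluorescence slope higher than the sample average by over 3 SD (cut at about -0.22 in these data, passing the limit was not always enough); inactive = the rest.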

Voltage-gated potassium channel subunit beta-2 (Rattus norvegicus), sequence (P62483 whole entry, looked up): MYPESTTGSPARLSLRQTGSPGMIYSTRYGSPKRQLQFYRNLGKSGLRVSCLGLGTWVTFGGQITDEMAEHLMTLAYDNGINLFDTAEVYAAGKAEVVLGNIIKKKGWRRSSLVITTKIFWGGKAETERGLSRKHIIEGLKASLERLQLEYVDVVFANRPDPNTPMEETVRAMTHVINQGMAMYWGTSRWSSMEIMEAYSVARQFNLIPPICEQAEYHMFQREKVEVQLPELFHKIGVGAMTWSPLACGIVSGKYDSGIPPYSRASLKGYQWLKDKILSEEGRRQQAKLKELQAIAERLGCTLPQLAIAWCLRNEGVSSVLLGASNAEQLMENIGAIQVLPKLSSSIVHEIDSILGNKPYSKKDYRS
Muscarinic acetylcholine receptor M4 (Homo sapiens), sequence (P08173 whole entry, looked up): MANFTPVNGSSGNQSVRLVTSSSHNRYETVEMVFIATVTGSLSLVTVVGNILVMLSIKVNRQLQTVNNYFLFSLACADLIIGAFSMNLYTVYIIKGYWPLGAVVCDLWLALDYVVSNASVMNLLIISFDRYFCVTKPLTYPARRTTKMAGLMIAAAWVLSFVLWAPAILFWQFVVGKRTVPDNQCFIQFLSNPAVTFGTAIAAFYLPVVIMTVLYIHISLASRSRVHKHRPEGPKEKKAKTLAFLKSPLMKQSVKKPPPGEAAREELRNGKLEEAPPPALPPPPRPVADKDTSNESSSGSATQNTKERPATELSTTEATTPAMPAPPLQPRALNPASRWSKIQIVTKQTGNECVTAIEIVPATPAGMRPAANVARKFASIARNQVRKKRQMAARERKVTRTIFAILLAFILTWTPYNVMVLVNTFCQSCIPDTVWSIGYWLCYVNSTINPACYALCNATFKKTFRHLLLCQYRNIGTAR
Dual specificity protein phosphatase 6 (Homo sapiens), sequence (Q16828 whole entry, looked up): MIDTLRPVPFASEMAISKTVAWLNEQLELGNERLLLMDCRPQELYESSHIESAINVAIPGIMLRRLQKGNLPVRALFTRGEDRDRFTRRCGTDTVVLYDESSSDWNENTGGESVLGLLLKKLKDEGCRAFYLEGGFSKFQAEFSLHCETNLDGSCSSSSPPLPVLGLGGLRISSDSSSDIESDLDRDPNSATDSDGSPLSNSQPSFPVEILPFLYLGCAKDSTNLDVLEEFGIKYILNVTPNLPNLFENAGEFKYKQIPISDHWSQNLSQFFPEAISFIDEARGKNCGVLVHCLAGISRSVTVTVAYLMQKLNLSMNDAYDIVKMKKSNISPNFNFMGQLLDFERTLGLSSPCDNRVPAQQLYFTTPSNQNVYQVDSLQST

Take `O=C(CC1SC2=NCCN2C1=O)Nc1ccccc1` (centres undefined): in experiment [1], the cell count worked out at 693. Besides, the inhibition in experiment [1] is -7.8% (inactive); in experiment [2] it was -79.2% (inactive); in experiment [4], 18.6% (inactive); in experiment [9] it was -0.757% (inactive). Also, the nuclei count in experiment [2] is 167%. Besides, the results for the z-score in [3] (setting [10]), in experiment [3] (setting [11]) and in [3] (setting [12]) were -0.578, 0.509 and 0.504, respectively. Moreover, the fluorescence slope was -0.42 (inactive) in experiment [5] and 0.00447 (inactive) in experiment [7]. The NADPH fluorescence slope in experiment [6] is -5.8e-05 (inactive). Further, the compound was called inactive in [8].
With `Cc1ccc(-c2nn(C)c(=O)c3ccccc23)cc1CN1CCOCC1`, the cell count in experiment [1] is 424. Also, the inhibition was -0.6% (inactive) in [1], -40.3% (inactive) in [2], 6.04% (inactive) in experiment [4] and -2.85% (inactive) in experiment [9]. Further, the nuclei count in experiment [2] stood at 145%. Also, the z-score in experiment [3] (setting [10]) was 0.246; in experiment [3] (setting [11]), 0.445; in [3] (setting [12]), -0.955. Also, the fluorescence slope in experiment [5] was -0.452 (inactive); in [7], 0.00454 (inactive). Also, the NADPH fluorescence slope in experiment [6] is -3.3e-05 (inactive). Moreover, the compound was classed as inactive in experiment [8].
In the case of `Clc1ccc(-n2ncc3c(NCc4ccccn4)ncnc32)cc1`, the cell count in experiment [1] was 537. Besides, the inhibition in [1] is -14.9% (inactive); in experiment [2] it was 6.6% (inactive); in experiment [4] it was 1.42% (inactive); in experiment [9], 0.96% (inactive). In [2], this compound yielded a nuclei count of 106%. For the same compound, the z-score in experiment [3] (setting [10]) was -1.8; in experiment [3] (setting [11]), 2.08; in experiment [3] (setting [12]), -1.64. The fluorescence slope in experiment [5] is -0.374 (inactive); in experiment [7], 0.0062 (inactive). The NADPH fluorescence slope in [6] was 5.6e-06 (inactive). Further, in experiment [8], the compound was called inactive.
For `C/C(NC(=O)c1ccccc1F)=C1\C(=O)C[C@@H]2[C@H]1C2(C)C`, in [1], the cell count came to 697. For the same compound, the inhibition was -13.5% (inactive) in experiment [1], -170% (inactive) in experiment [2], -2.47% (inactive) in experiment [4] and 24.1% (inactive) in [9]. In addition, the nuclei count in [2] was 187%. The z-score was -0.142 in experiment [3] (setting [10]), 0.763 in experiment [3] (setting [11]) and -0.13 in experiment [3] (setting [12]). Further, the values for the fluorescence slope in experiment [5] and in experiment [7] were -0.483 (inactive) and 0.00606 (inactive), respectively. Also, the NADPH fluorescence slope in experiment [6] was -0.000131 (inactive). The result in [8] was inactive.
With `Cc1ccc(N2C(=O)CC(Cn3nc(C)cc3C)C2=O)cc1` (centres undefined), the cell count in [1] came to 471. Besides, the inhibition is -3.4% (inactive) in [1], 5.8% (inactive) in [2], 11.9% (inactive) in [4] and 25.4% (inactive) in experiment [9]. The nuclei count in experiment [2] was 98.6%. In addition, the z-score in [3] (setting [10]) was 0.966; in [3] (setting [11]), -0.538; in experiment [3] (setting [12]), -0.159. Also, the fluorescence slope was -0.387 (inactive) in experiment [5] and 0.00565 (inactive) in [7]. The NADPH fluorescence slope in experiment [6] was -2e-06 (inactive). Further, the compound was called inactive in experiment [8].
Regarding `COc1ccc(C2CC(c3ccc(C)cc3)Nc3nc(N)nn32)cc1` (centres undefined), in experiment [1], the cell count worked out at 390. Also, the inhibition was 2.2% (inactive) in experiment [1], -104% (inactive) in experiment [2], 9.82% (inactive) in experiment [4] and -10.9% (inactive) in [9]. The compound also showed a nuclei count in experiment [2] of 145%. Besides, the z-score in experiment [3] (setting [10]) was -0.765; in experiment [3] (setting [11]) it was 2.44; in [3] (setting [12]) it was -0.827. Also, the values for the fluorescence slope in experiment [5] and in [7] were -0.447 (inactive) and 0.00548 (inactive), respectively. The NADPH fluorescence slope in experiment [6] is -7.3e-05 (inactive). In addition, in experiment [8], the call was inactive.
Regarding `NC(=O)C(c1ccccc1)C1CCCC1` (centres undefined), in experiment [1], the cell count was determined as 603. The inhibition in experiment [1] is -8.2% (inactive); in experiment [2], -33.8% (inactive); in experiment [4], -3.95% (inactive); in experiment [9], -3.81% (inactive). Moreover, the nuclei count in experiment [2] amounted to 113%. For the same compound, the values for the z-score in [3] (setting [10]), in experiment [3] (setting [11]) and in experiment [3] (setting [12]) were 1.58, -0.32 and -0.629, respectively. Also, the fluorescence slope is -0.409 (inactive) in experiment [5] and 0.00443 (inactive) in [7]. Also, the NADPH fluorescence slope in experiment [6] was -4.8e-05 (inactive). In addition, the call in [8] was inactive.
Consider `N#Cc1nc(COc2ccc(Cl)cc2)oc1N1CCN(Cc2ccccc2)CC1`, for which, in experiment [1], the cell count came to 489. Also, the inhibition in [1] is -3% (inactive); in [2], -24.2% (inactive); in [4], -2.29% (inactive); in [9], 3.53% (inactive). The same compound had a nuclei count in [2] of 139%. Further, the z-score in [3] (setting [10]) was -0.636; in experiment [3] (setting [11]) it was 0.047; in experiment [3] (setting [12]), 1.31. The figures for the fluorescence slope in experiment [5] and in experiment [7] were -0.411 (inactive) and 0.00907 (inactive), respectively. The NADPH fluorescence slope in experiment [6] is -5.4e-05 (inactive). The outcome in [8] was inactive.
Turning to `c1ccc2c(N3CCCCC3)nc(N3CCCCC3)nc2c1`, the cell count in experiment [1] was determined as 497. Moreover, the inhibition in experiment [1] is -2.8% (inactive); in experiment [2], 20.7% (inactive); in [4], 1.9e-07% (inactive); in experiment [9] it was 4.68% (inactive). The nuclei count in experiment [2] stood at 159%. The results for the z-score in experiment [3] (setting [10]), in [3] (setting [11]) and in experiment [3] (setting [12]) were -1.53, 0.598 and 1.04, respectively. In addition, the fluorescence slope was -0.388 (inactive) in experiment [5] and 0.00468 (inactive) in experiment [7]. Besides, in experiment [6], the NADPH fluorescence slope was -3.5e-05 (inactive). The result in experiment [8] was inactive.
Regarding `COCCCn1cnc2c(c1=O)c1nc3ccccc3nc1n2CCc1ccccc1`, in experiment [1], the cell count came to 607. The inhibition is -6.7% (inactive) in experiment [1], 10.3% (inactive) in experiment [2], 1.63% (inactive) in experiment [4] and 12.1% (inactive) in experiment [9]. In experiment [2], this compound returned a nuclei count of 115%. The z-score in experiment [3] (setting [10]) was -3.3; in experiment [3] (setting [11]), 0.876; in [3] (setting [12]), 0.579. Also, the fluorescence slope is -0.492 (inactive) in [5] and 0.00438 (inactive) in experiment [7]. Further, the NADPH fluorescence slope in experiment [6] is -4.8e-05 (inactive). The outcome in experiment [8] was inactive.
`CC1(C)Cc2c(c(N3CCOCC3)nc3sc4c(NCc5ccco5)nnnc4c23)CS1`: the cell count in [1] turned out to be 504. The inhibition in experiment [1] was -8.4% (inactive); in [2], -6.5% (inactive); in experiment [4] it was 19.8% (inactive); in experiment [9], 15.9% (inactive). In experiment [2], this compound gave a nuclei count of 116%. Moreover, the z-score is 1.05 in experiment [3] (setting [10]), -0.977 in [3] (setting [11]) and 0.343 in [3] (setting [12]). In addition, the fluorescence slope is -0.419 (inactive) in experiment [5] and 0.00933 (inactive) in experiment [7]. In addition, the NADPH fluorescence slope in experiment [6] is -5e-06 (inactive). The call in experiment [8] was inactive.
On to `CCCc1nc(N2CCCC2)c(C#N)c2c1CCCC2`, for which, in experiment [1], the cell count was found to be 605. The inhibition in experiment [1] was -1.2% (inactive); in experiment [2], -118% (inactive); in experiment [4], -5.81% (inactive); in [9] it was 4.3% (inactive). Moreover, the nuclei count in experiment [2] was determined as 141%. Also, the z-score in experiment [3] (setting [10]) was -1.08; in [3] (setting [11]) it was 0.0644; in experiment [3] (setting [12]), -0.444. The fluorescence slope in experiment [5] was -0.448 (inactive); in [7], 0.00554 (inactive). For the same compound, the NADPH fluorescence slope in [6] was -9.6e-05 (inactive). In addition, the compound was classed as inactive in experiment [8].
In the case of `CC(=O)N(Cc1ccccc1)c1ccc(C(=O)O)cc1`, in experiment [1], the cell count is 486. For the same compound, the inhibition in experiment [1] is -9.7% (inactive); in experiment [2], -65.3% (inactive); in experiment [4], 3.42% (inactive); in experiment [9] it was 18% (inactive). Also, the nuclei count in experiment [2] turned out to be 95.1%. In addition, the figures for the z-score in experiment [3] (setting [10]), in experiment [3] (setting [11]) and in experiment [3] (setting [12]) were -0.584, 0.905 and 1.49, respectively. For the same compound, the figures for the fluorescence slope in experiment [5] and in experiment [7] were -0.454 (inactive) and 0.00471 (inactive), respectively. The NADPH fluorescence slope in [6] is 3.6e-05 (inactive). Also, the result in experiment [8] was inactive.
